This is an account of results in article PMC4085138 (Chemistry and physics of lipids, 2013).

Counter-ions that a name gives are not always drawn.

Series [1] has as its target T1, granuphilin C2A domain (Homo sapiens, UniProt Q96C24).
T1 sequence (Q96C24 352-488): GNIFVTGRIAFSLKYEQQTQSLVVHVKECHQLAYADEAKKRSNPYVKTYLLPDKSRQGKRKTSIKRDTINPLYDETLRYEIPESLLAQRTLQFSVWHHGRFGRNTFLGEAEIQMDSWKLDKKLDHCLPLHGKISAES
In words: Intrinsic Trp fluorescence titration of IP6 or IP3 into free C2A domain. The class given is binding.

Series [2] addresses T1, granuphilin C2A domain. In words: FRET competition binding assay: IP6 titrated into vesicle-bound C2A. The settings on record: 125 μM accessible lipid, 1 μM C2A.
The target of series [3] is T1, granuphilin C2A domain. In words: Membrane dissociation kinetics on rapid addition of high IP6. Format: binding. The conditions noted are these: 8 mM IP6 rapidly added; biexponential.
Series [4] has as its target T1, granuphilin C2A domain. In words: Qualitative reversal of protein-to-membrane FRET by IP6. The class given is binding. The settings on record: 8 mM IP6, all lipid compositions tested. The method in brief:
(§1)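 Emission spectra recorded at 25 °C (excitation 284 nm) of vesicles bearing dansyl-PE acceptor (125 μM total accessible lipid) in KCl/NaCl/MgCl2/HEPES pH 7.4 buffer with 100 μM EDTA or 1 mM CaCl2. […] Each addition followed by 40 s stirred equilibration. Dansyl emission near 510 nm read; spectra dilution-corrected.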

Series [5] concerns the target T2, granuphilin C2B domain (Homo sapiens, UniProt Q96C24). The description is as above. The settings on record: 8 mM IP6, all lipid compositions tested. Format: binding. The method in brief:
as §1

The target of series [6] is T2, granuphilin C2B domain. In words: FRET competition binding assay: IP6 titrated into vesicle-bound C2B. The method in brief: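 Human C2B domain (Glu487–Leu671, E. coli-expressed, freed from GST by thrombin) at 1 μM, premixed with liposomes (125 μM total accessible lipid) in 140 mM KCl, […], 0.5 mM MgCl2, 25 mM HEPES pH 7.4 with 100 μM EDTA, 25 °C. IP6 titrated; acceptor emission at 520 nm (excitation 284 nm, 10-s average), dilution-corrected, lipid-only blank subtracted.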

A short description of series [7]: Qualitative protein-to-membrane FRET. Format: binding. The settings on record: 1 μM domain, 125 μM total accessible lipid. The method in brief:
as §1

Series [8] is described as follows: Qualitative protein-to-membrane FRET. Format: binding. The settings on record: PS and PI replaced with PG; 1 μM domain. The method in brief:
as §1

Series [9] is described as follows: Stopped-flow FRET association and dissociation kinetics. The settings on record: 0.3 μM protein, 75 μM total accessible lipid. The class given is binding. The method in brief:
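Association run by stopped-flow at 25 °C in assay buffer with 100 μM EDTA: 0.3 μM domain rapidly mixed with liposomes (75 μM total accessible lipid, after mixing). Excitation 284 nm, dansyl emission through a 475-nm longpass filter, data within 1 ms dead time discarded. Single-exponential fit gives kobs; traces averaged over 9–12 mixing events, ≥3 replicates.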

A short description of series [10]: Qualitative protein-to-membrane FRET. Format: binding. The settings on record: 1 μM domain, 125 μM total accessible lipid. The method in brief:
as §1
This is another data set of the same source.

Series [11] can be described thus: Qualitative protein-to-membrane FRET. The class given is binding. The settings on record: 1 μM domain, 125 μM total accessible lipid. The method in brief:
as §1
The source holds these as a separate data set.

Series [12] is described as follows: Stopped-flow FRET association and dissociation kinetics. Format: binding. The conditions noted are these: 0.3 μM protein, 75 μM total accessible lipid. The method in brief:
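Stopped-flow measurements at 25 °C in assay buffer with 100 μM EDTA; excitation 284 nm, dansyl emission through a 475-nm longpass filter, first 1 ms discarded. For association, 0.3 μM domain was mixed with liposomes (75 μM total accessible lipid, after mixing), and a single-exponential fit gave kobs. For dissociation, pre-bound complexes were mixed with equal volume of 4-fold excess unlabeled vesicles, and an exponential decay fit gave koff. kon was derived from kobs and koff; ≥3 replicates.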
This is another data set of the same source.

What is called Ki is the dissociation constant of the complex between target and ligand, obtained from inhibition or displacement. Read a high Ki as a looser hold on the target. On to `O=P(O)(O)O[C@@H]1[C@H](O)[C@H](O)[C@@H](OP(=O)(O)O)[C@H](OP(=O)(O)O)[C@H]1O` [IP3, D-myo-inositol-1,4,5-triphosphate tripotassium salt], for which, on granuphilin C2A domain [1], the Ki was 80 ± 30 µM and the “fold less tight binding of IP3 than IP6 to C2A” value is reported as ~ 40 fold.

What is called IC50 is the concentration that gives 50% inhibition. Turning to `O=P(O)(O)O[C@H]1[C@H](OP(=O)(O)O)[C@@H](OP(=O)(O)O)[C@H](OP(=O)(O)O)[C@@H](OP(=O)(O)O)[C@H]1OP(=O)(O)O` [IP6, D-myo-inositol 1,2,3,4,5,6,-hexakisphosphate dodecasodium salt], the IC50 was determined as 11 ± 1 µM on granuphilin C2A domain [2] (PC/PG/dPE vesicles); 5 ± 1 µM at granuphilin C2A domain [2] (PC/PI/dPE vesicles); 10 ± 1 µM at granuphilin C2A domain [2] (PC/PS/dPE vesicles); 1600 ± 200 µM at granuphilin C2A domain [2] (PM(+)PIP2 vesicles, 100 μM EDTA); 1100 ± 100 µM at granuphilin C2A domain [2] (PM(+)PIP3 vesicles); 37 ± 6 µM at granuphilin C2A domain [2] (PM(−)PIPx vesicles). Moreover, at granuphilin C2B domain [6], the IC50 was 21 ± 3 µM. Besides, on granuphilin C2A domain [3], the “fold faster dissociation kinetics than by approach to equilibrium method” value was ~ 100 fold. For the same molecule, the “reversal of protein-to-membrane FRET (dansyl emission at 512 nm)” value at granuphilin C2A domain [4] and at granuphilin C2B domain [5] was “completely reversed” in each case. For the same molecule, the Ki on granuphilin C2A domain [1] was found to be 1.8 ± 0.1 µM; on granuphilin C2B domain [6], 1.9 ± 0.5 µM.

B1: C2A: human granuphilin C2A domain (Gly352 – Ser488) with C-terminal His6 tag, expressed in E. coli (protein, UniProt Q96C24 352-488, looked up, fragment)
chain: GNIFVTGRIAFSLKYEQQTQSLVVHVKECHQLAYADEAKKRSNPYVKTYLLPDKSRQGKRKTSIKRDTINPLYDETLRYEIPESLLAQRTLQFSVWHHGRFGRNTFLGEAEIQMDSWKLDKKLDHCLPLHGKISAES
modifications: C2A domain C-terminal His6 tag
For B1, the “protein-to-membrane FRET (dPE emission) on protein addition” value is listed as “increase in dPE emission” in series [7], “Binding was restored” in series [8], “increase in dPE emission” in series [10] and “FRET was observed” in [11]. In addition, the results for the kobs for association in series [9] and in [12] were 190 ± 30 s⁻¹ and 150 ± 20 s⁻¹, respectively.
